Source: PubChem
NR2E3 ag-1: NR2E3 (human) agonism; hit rate 0.12% among 320,000; GST-NR2E3/biotin-RetCOR TR-FRET, 1536-well; inhibition of corepressor binding, % at 4.78 µM;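 active means percent inhibition above the cutoff of mean plus 3 SD of all tested compounds, set per screening campaign, cut at about 20% in these data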;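 further: 0% = DMSO wells and 100% = biotin wells as full block of FRET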
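System: GST-NR2E3 and biotin-RetCOR proteins; probe or stimulus: 7 nM biotin-RetCOR; doses: compound at 4.8 µM, single dose; schedule: Compound–protein incubation for 5 h at 4 °C; detection: time-resolved FRET; read-out: percent inhibition; controls: biotin wells as high control, 0.6% DMSO wells as low control; format: 1536-well plates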
GalR3 antagonist: human GalR3 antagonism; HEK293 GalR3-CNG cAMP membrane potential fluorescence; galR3 body fused to GalR1 C-terminus; inhibition, % at 3 µM; hit rate 0.44% among 360,000;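 active means inhibition above the screen-wide average plus 3 SD, cut at about 13% in these data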;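 further: forskolin and galanin both at EC90 stimulate the cells; cAMP rise reported by CNG channel membrane potential dye signal; 0% = forskolin plus galanin with DMSO and 100% = forskolin alone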
Target sequence (O60755 1-299 limits assumed): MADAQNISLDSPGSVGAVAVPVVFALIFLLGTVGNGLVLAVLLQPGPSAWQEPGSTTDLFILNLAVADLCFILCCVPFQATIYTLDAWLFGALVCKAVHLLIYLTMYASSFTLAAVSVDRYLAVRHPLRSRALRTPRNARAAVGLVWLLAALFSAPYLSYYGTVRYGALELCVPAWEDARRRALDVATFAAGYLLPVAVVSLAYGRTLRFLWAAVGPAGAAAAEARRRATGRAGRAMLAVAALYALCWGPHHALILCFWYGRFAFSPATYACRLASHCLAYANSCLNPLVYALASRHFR
Jurkat NFkB inh: lowers PMA/ionomycin-induced NF-kB signal in Jurkat cells; PMA/ionomycin-induced NF-kB luciferase reporter, luminescence; inhibition, % at 4 µM; hit rate 0.53% among 330,000; AID 435003; in the data active means inhibition above about 50%
Gli-Sufu block: Gli-Sufu pathway antagonism. Sufu-KO-LIGHT fibroblasts, Gli luciferase reporter luminescence. inhibition, % at 5 µM. hit rate 0.74% among 340,000. AID 588413;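 active means inhibition above about 55%, limit read from the data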;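 further: 0% = DMSO-treated cells and 100% = wells with medium but no cells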
NR2E3 ag-2: human photoreceptor-specific nuclear receptor agonism; Q9Y5X4; CHO-S Gal4-NCOR/VP16-NR2E3 two-hybrid, luciferase; inhibition of corepressor binding, % at 3.98 µM; hit rate 0.35% among 360,000;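 active means inhibition above the mean of all tested compounds plus 3 SD, cut at about 70% in these data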;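 further: 0% = DMSO with NR2E3 transfected cells and 100% = cells lacking NR2E3 construct; higher means lower luciferase signal from less NR2E3 corepressor binding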
697 NFkB inh: lowers PMA/ionomycin-induced NF-kB signal in 697 B cells; 697 B-cell NF-kB luciferase reporter, 16 h; inhibition, % at 4 µM; hit rate 0.33% among 330,000; AID 435022; in the data active means inhibition above about 35%
NR2E3 ag confirm: confirmation of human NR2E3 agonists; CHO-S mammalian two-hybrid NR2E3-NCOR, luciferase luminescence; hit rate 51% among 2,300; shares compounds with NR2E3 ag-2; AID 624378; inhibition, % at 3.98 µM;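 active means average inhibition above a cutoff equal to the mean inhibition of all tested compounds plus one SD, cut at about 70% in these data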;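 further: 0% = DMSO in NR2E3 cells and 100% = DMSO in cells lacking NR2E3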
VP16 counter: reduces GAL4-VP16 reporter signal in NR2E3 counterscreen; shares compounds with NR2E3 ag-2; hit rate 29% among 2,300; inhibition, % at 3.98 µM; CHO-S GAL4-VP16 luciferase reporter, luminescence;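 active means mean inhibition above a cutoff equal to the average over all tested compounds plus one standard deviation, cut at about 70% in these data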;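 further: luciferase from a UAS reporter driven by GAL4-VP16 transactivation; 0% = DMSO with VP16-transfected cells and 100% = DMSO with cells lacking VP16; higher means less reporter light so more repression of VP16 activity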
* hit, by the source's call; . = no result given. An excerpt weighted towards active compounds, which were near 1.8% of everything screened.

SMILES	NR2E3 ag-1	GalR3 antagonist	Jurkat NFkB inh	Gli-Sufu block	NR2E3 ag-2	697 NFkB inh	NR2E3 ag confirm	VP16 counter
CC(C)(CO)CN1CCC(n2nccc2NC(=O)C2CCCC2)CC1	4	1	1	2	-28	0	.	.
COC(=O)C1=C(C)N(Cc2cccc(C(F)(F)F)c2)C(=NCc2ccc(OC)cc2)NC1c1cccc(C(F)(F)F)c1 (stereo not drawn)	.	-6	.	.	.	.	.	.
CC(C)[C@H](NC(=O)[C@@H](N)Cc1ccccc1)C(=O)N1CCC2CCN(Cc3ccccc3)CC21 (stereo partly drawn)	.	-3	.	.	.	.	.	.
COc1ccc(-c2c(C(=O)c3ccc(Br)cc3)[nH]c(N)c2C(=O)NCCc2c[nH]c3ccccc23)cc1OC	.	-2	.	.	.	.	.	.
O=C1c2cccc3c(O)ccc(c23)C(=O)N1Cc1ccccc1	1	-3	-5	2	64	-15	82*	60
COc1cc(C(=O)NC2CCCCN(C)C2=O)cc(OC)c1OC (stereo not drawn)	.	-1	.	.	.	.	.	.
Oc1[nH]c2ccccc2c1N=NC(=S)N1CCOCC1	-5	.	0	63*	101*	-26	75*	38
O=C(c1ccc(Cn2ccc([N+](=O)[O-])n2)cc1)N1CCN(Cc2ccccc2)CC1	1	-9	2	2	-4	-6	.	.
Nc1ncnc2c1c(-c1ccc(Oc3ccccc3)cc1)cn2C1CCCC1	4	-4	-5	43	74*	-23	86*	72*
COc1ccc(C(=O)c2sc(NC(C)C)nc2N)cc1OC	3	-2	0	17	59	-13	37	10
CC(=O)c1c(C)[nH]c(C(=O)C(C)Sc2nnc(NC3CC3)s2)c1C (stereo not drawn)	4	-8	1	21	51	-41	44	47
CC(C)(C)OC(=O)N[C@H]1C=C[C@@H](CC(=O)OCC(F)(F)F)C1	.	-1	.	.	.	.	.	.
O=c1c2c([nH]c3ccc(Br)cc13)CCCC2	-1	-2	6	8	-10	7	.	.
N#C/C(=N\Nc1cccc([N+](=O)[O-])c1)C(=O)c1ccc(Br)cc1	-1	-7	5	27	95*	-11	99*	86*
COc1ccccc1NC(=O)N1CCN(c2cccc(C(F)(F)F)c2)CC1	2	-5	-4	10	-20	-14	.	.
CC(C)[C@H](NS(=O)(=O)c1ccc(F)cc1F)C(=O)N1CCC[C@H]1C(=O)NCc1ccccc1	.	-3	.	.	.	.	.	.
Cc1c(C#N)c2ncn(CCCN(C)C)c(=O)c2n1-c1ccccc1	2	-4	6	8	90*	15	-9	-10
O=[N+]([O-])c1ccc(O)c(C2CCCCC2)c1	.	-2	.	12	99*	.	99*	92*
CN(Cc1ccco1)C(=O)[C@@H](Cc1ccccc1)NC(=O)[C@H]1O[C@@H](n2ccc(=O)[nH]c2=O)[C@H](O)[C@@H]1O	.	-7	.	.	.	.	.	.
O=C(NCc1ccccc1)[C@@H]1CCCN1C(=O)[C@H]1CCCN1C(=O)c1ccccc1	.	-1	.	.	.	.	.	.
COc1ccc(NS(=O)(=O)c2ccc3oc(SCc4ccc(F)cc4)nc3c2)cc1	1	-3	17	23	53	-10	85*	69
COCc1cc(N2CCN(C(=O)OC(C)(C)C)C[C@H]2C)ccc1N1C[C@@H](C)O[C@@H](C)C1	.	-6	.	.	.	.	.	.
COc1cccc(CNC(=O)CCC2CCCN(C(=O)c3cccnc3SC)C2)c1 (stereo not drawn)	-1	1	1	-7	-69	7	.	.
COc1ccc(C(=O)NC2CCCc3c2cnn3-c2cccc(C)c2C)o1 (stereo not drawn)	2	-2	0	43	65	-230	32	30
O=C(C1CC1)N1CCc2cc(Br)cc(S(=O)(=O)N3CCN(c4ccccn4)CC3)c21	1	-1	-16	1	87*	3	90*	2
SMILES	NR2E3 ag-1	GalR3 antagonist	Jurkat NFkB inh	Gli-Sufu block	NR2E3 ag-2	697 NFkB inh	NR2E3 ag confirm	VP16 counter
CC1(c2ccc3ccccc3c2)NC(=O)N(CC(=O)N2CCN(Cc3ccccc3)CC2)C1=O (stereo not drawn)	2	.	32	34	64	28	70*	57
O=S1(=O)c2cccc3cccc(c23)N1Cc1nnc(-c2ccccc2Br)o1	-6	-3	10	26	69	-3	87*	72*
N#Cc1cc2c(nc1SCC(=O)N1CCOCC1)CCCCC2	5	0	-47	30	73*	-68	29	0
CC(C)c1ccc(/C=N/NC(=O)CCNC(=O)c2ccccc2)cc1	3	-7	-38	-3	-51	-38	.	.
Cc1nn(C)c(C)c1NC(=O)COc1ccc(F)cc1Br	.	-4	5	-4	-9	-24	.	.
Cc1ccc2nc(Nc3ccc(C)c(Cl)c3)c3nncn3c2c1	-2	-5	4	8	-30	-1	.	.
CNc1nc2c(c(=O)n(C)c(=O)n2C)n1Cc1ccccc1	2	-8	20	29	56	-10	15	28
COCCn1c(C)cc(C(=O)COC(=O)c2ccccc2Br)c1C	0	6	-76	45	79*	-83	26	35
NC(=O)c1ncn([C@@H]2O[C@H](C(=O)N[C@H](Cc3c[nH]c4ccccc34)C(=O)NCC(=O)N3CCCCC3)[C@@H](O)[C@H]2O)n1	.	-4	.	.	.	.	.	.
Cc1cnc(NC(=O)CCCc2nc3ccccc3s2)s1	8	-1	34	-79	109*	24	98*	23
CCc1nnc(SCC(=O)Nc2ccc3ccccc3c2)n1N	.	-6	13	-10	1	6	.	.
Oc1cc(O)cc(C=Cc2ccc(O)c(O)c2)c1	.	-3	.	.	.	.	.	.
COc1ccc(/C=N/NC(=O)c2ccn[nH]2)cc1COc1ccc([N+](=O)[O-])c(C)c1	-1	4	44	-3	-18	7	.	.
O=C(OCc1cn([C@H]2CN(C(=O)c3cccs3)[C@@H](c3ccc(Cl)cc3)C[C@@H]2O)nn1)c1ccccc1	.	-8	.	.	-28	.	.	.
Cc1ccc(NS(=O)(=O)c2ccc(NC(=O)c3cccs3)cc2)c(C)c1	0	2	7	5	3	-10	.	.
CC(=O)N1CCN(c2ccc(NC(=O)c3ccc4c(c3)OCO4)cc2)CC1	0	-4	-12	-43	6	5	.	.
